Pemphigus Ab inh: human desmoglein-3 autoantibody binding inhibition. P32926. DSG3-coupled beads, scFv-anti-DSG3-GFP binding, flow cytometry; active compounds read low. 310,000 tested, 0.48% active. binding (percent of control), % at 10 µM;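 active means binding more than 3 SD below its plate's average and above zero; inconclusive means below that plate limit but binding exactly zero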;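 further: hits lower antibody fragment binding to DSG3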
LANA-H2A inh: blocks KSHV LANA binding to histone H2A/H2B. Q9QR71. cell-free LANA-H2A/H2B peptide, fluorescence polarization. inhibition, % (concentration not given with the values). 320,000 tested, 0.6% active. AID 2629; in the data active means inhibition mostly above about 10%, no sharp cut-off; inactive means mostly below about 6.7%
Arr AP2 block: inhibitors of human beta-arrestin and AP2 interaction. 340,000 tested, 0.31% active. FITC-arrestin peptide / GST-AP2 beads, flow cytometry; AP2 beta2 appendage carries R879A mutation. inhibition, % at 10 µM. AID 504490;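 active means inhibition above a set limit, near 3 SD of compounds lacking own fluorescence, cut at about 54% in these data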
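test system = AP2 appendage R879A on GSH beads | buffer or medium = PBS plus Tween 20 (0.05%) and BSA (0.1%) | incubation = 12 min plus 1 h, RT | detection = bead flow cytometry, FITC channel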
T cell modulator: modulates CD8 T cell binding to vesicles; 2C CD8+ T cell-vesicle binding, flow cytometry; active compounds read low; response (vesicle binding), % at 7 µM; 330,000 tested, 0.068% active; AID 2052;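 active means response, share of CD8 T cells binding vesicles, and their 90th percentile fluorescence all below set limits, cut at about 80% in these data, passing the limit was not always enough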;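 further: values below 100% mean blocked vesicle binding to the CD8+ T cells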
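Material: murine 2C transgenic CD8+ T lymphocytes / Also added: QL9-peptide-loaded Drosophila micro-vesicles bearing Ld, ICAM-1 and B7-1 / Schedule: binding step 1.5 h, 37 °C, antibody labelling 20 min, ice / Signal: flow cytometry, PE anti-B7-1 (FL2) versus Alexa647 anti-CD8 (FL8), PFA-fixed / Evaluation: percent CD8+ FL2 mean versus row control / Benchmarks: naked versus QL9-loaded vesicles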
HDAC3 inhib: blocks human histone deacetylase 3 | O15379 | recombinant HDAC3, fluorogenic peptide/trypsin coupled, fluorescence | inhibition, % at 8.3 µM | 320,000 tested, 0.15% active | AID 2718; in the data active means inhibition above about 26%, passing the limit was not always enough; inconclusive means no clear call, values can overlap the other calls
Arr-AP2 CP1: inhibitors of human beta-arrestin and AP2 interaction | GST-AP2 beads, FITC arrestin peptide binding, flow cytometry; GST-fused beta2-adaptin appendage, R879A mutant | AID 504908 | inhibition, % at 10 µM | 1,300 tested, 2% active | shares compounds with Arr AP2 block;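 active means inhibition above a set limit, roughly 3 SD of non-fluorescent compound noise, cut at about 38% in these data; inactive means inhibition at or below that limit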;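 further: loss of bead fluorescence from 50 nM FITC arrestin peptide bound to appendage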
GST-FITC bead: counter-screen for beta-arrestin AP2 inhibitors: GST-GSH bead binding. shares compounds with Arr AP2 block. GST-fluorescein binding to GSH beads, fluorescence. inhibition, % at 10 µM. 1,300 tested, 2% active. AID 588338;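 active means inhibition above 50%, about 3 SD of the inhibition seen with non-fluorescent compounds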;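 further: fluorescein maleimide labelled GST captured on 4 micron glutathione beads; higher means more loss of bead fluorescence from quenching or blocked binding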
A number is an active result; – = inactive; ? = inconclusive; · = no result shown. Only some compounds are listed: those with a hit (about 1.5% of all), similar ones and a draw of the others.

SMILES	Pemphigus Ab inh	LANA-H2A inh	Arr AP2 block	T cell modulator	HDAC3 inhib	Arr-AP2 CP1	GST-FITC bead
O=C(Cc1ccc(NC(=O)C2CCN(C(=O)C3CCC3)CC2)cc1)Nc1cccc(C(=O)N2CCCCC2)c1	–	·	60.3	·	·	–	–
CCOc1ccc(/C=C2\CCC(C3CCCC3)C2=O)cc1OC (stereo not drawn)	–	–	59.2	–	–	–	–
Cc1[nH]c(-c2ccc(F)cc2)cc1C(=O)N1CCN(c2cccc(Cl)c2)CC1	–	–	–	–	–	·	·
CN1C(=O)NC(c2ccc(O)cc2)C2=C1CN(c1cccc3ccccc13)C2=O (stereo not drawn)	–	–	–	–	–	–	–
CCOC(=O)C1=C(COC(=O)c2ccc(C)s2)NC(=O)NC1C (stereo not drawn)	–	–	–	–	–	·	·
O=C(CN1CCCC1c1cccs1)N1CCN(S(=O)(=O)c2ccccc2)CC1 (stereo not drawn)	–	·	–	·	·	·	·
O=C(NCc1ccco1)c1noc2c1CCCC2	–	–	–	–	–	·	·
COc1ccc(NC(=O)CSc2cccc3cccnc23)c(OC)c1	–	–	–	–	–	·	·
CCSCc1nnc(SCC(=O)Nc2cccc(SC)c2)n1C	–	–	99	–	–	–	–
O=C(Nc1ccc(Br)cc1F)c1ccncc1	–	–	97	–	–	–	–
COc1cc2c(cc1NC(=O)C(C)Sc1ccc(C)cc1)oc1ccccc12 (stereo not drawn)	–	–	–	–	–	–	·
COc1ccccc1N1CCN(C(=O)CSc2ncnc3scc(-c4ccccc4)c23)CC1	–	–	60.3	–	–	–	–
CC(=O)Nc1ccc(C(=O)OCC(=O)N2CCC(Cc3ccccc3)CC2)cc1	–	–	–	–	–	·	·
O=C(c1cc2ccccc2o1)N1CCN(c2ccccn2)CC1	–	–	59	–	–	–	–
C/C(=N/NC(=O)Nc1ccccc1)c1ccc(C)cc1	–	–	–	–	–	·	·
CCOc1ccc(NC(=S)N2CCN(S(=O)(=O)c3ccccc3)CC2)cc1	–	–	58	–	–	–	–
c1ccc(Nc2cccc(Nc3ccccc3)n2)cc1	–	–	61.3	–	–	–	–
CN(C)CCCNC(=S)N(CCN(C)C)Cc1cc2cc3c(cc2[nH]c1=O)OCCO3	–	–	–	–	–	·	·
ON=C(c1ccccc1)c1ccc2c3c(cccc13)CC2	–	·	·	·	·	·	·
Cc1ccc(S(=O)(=O)N(C)CC(=O)O/N=C(\N)c2ccccn2)cc1	–	–	97	–	–	–	–
COc1cccc(CN(C)C(=O)C2CCC(=O)N(Cc3cccc(F)c3)C2)c1 (stereo not drawn)	–	–	–	–	–	–	–
CN(C)S(=O)(=O)c1cccc(C(=O)Nc2cc3c(cc2C(=O)O)OCCCO3)c1	–	–	–	–	–	·	·
Cc1nc2cc(N3CCCCC3)c(NC(=O)c3ccncc3)cc2c(=O)n1Cc1ccccc1	–	·	–	·	·	·	·
Cc1ccc(S(=O)(=O)N2CCCC2CNC(=O)C(=O)Nc2ccc(F)cc2F)cc1 (stereo not drawn)	–	–	–	–	–	·	·
CC(=O)Nc1ccc(S(=O)(=O)N2c3ccccc3NC(=O)CC2C)c(Cl)c1 (stereo not drawn)	–	–	54	–	–	–	–
SMILES	Pemphigus Ab inh	LANA-H2A inh	Arr AP2 block	T cell modulator	HDAC3 inhib	Arr-AP2 CP1	GST-FITC bead
Cc1c(O)ccc(/C=N/Nc2nc(-c3cccnc3)nc3ccccc23)c1O	–	–	–	–	·	·	·
COc1ccc(NC(=O)CCN(c2ccc(OC)cc2)S(=O)(=O)c2ccc(C)c(C)c2)cc1	–	·	65.2	·	·	–	–
CC[C@H](C)[C@H]1CNC(=S)N1CC1CCN(CCC23CC4CC(CC(C4)C2)C3)CC1	–	·	–	·	·	·	·
COc1ccc(N=C2S/C(=C\c3ccc(N4CCOCC4)o3)C(=O)N2CCc2c[nH]c3ccccc23)cc1	–	–	–	–	–	·	·
COc1ccc(N2CCN(C(=O)CN3C(=O)NC4(CCCc5ccccc54)C3=O)CC2)cc1 (stereo not drawn)	–	–	–	–	–	·	·
COC(=O)c1c(NC(=O)/C=C/C(=O)O)sc(C)c1-c1ccc(C(C)C)cc1	–	–	56.8	–	–	–	–
N#CCCNS(=O)(=O)c1ccc(C(=O)OCCCOC(=O)c2ccc(S(=O)(=O)NCCC#N)cc2)cc1	–	–	–	–	–	·	·
CC(C)Cn1c(N)c(C(=O)COC(=O)c2ccccc2C(=O)c2ccccc2)c(=O)n(C)c1=O	–	–	–	–	–	·	·
COc1ccccc1CNC(=O)COC(=O)/C=C/c1cccs1	–	–	–	–	–	·	·
N#C/C(=C/c1cn(-c2ccccc2)nc1-c1cccc(OCc2ccccc2)c1)C(=O)NCCCn1ccnc1	–	–	–	–	–	·	·
CC(/C=C\C=C\c1ccccc1)=N\NC(=O)c1cncc(Br)c1	–	77	92	–	–	–	–
COC(=O)C1(C)COP(=O)(NC23CC4CC(CC(C4)C2)C3)OC1 (stereo not drawn)	–	·	–	·	·	·	·
O=C1C2C3C=CC(CNS(=O)(=O)c4ccccc4)(O3)C2C(=O)N1c1ccc(Cl)cc1 (stereo not drawn)	–	–	–	–	–	·	·
CC(=O)Nc1ccc(S(=O)(=O)N(C)CC(=O)OCCOc2cccc(C)c2)cc1	·	–	–	–	–	·	·
CCn1c(O)c2ccc(C(=O)N=NC(=O)c3ccccc3)cc2c1O	–	–	58	–	–	–	–
Cc1cc2nc(/C(C#N)=C\c3ccc(-c4ccccc4C(=O)O)o3)[nH]c2cc1C	–	–	54	–	–	–	–
CC(C)Cn1c(N)c(C(=O)COC(=O)c2ccccc2F)c(=O)n(C)c1=O	–	–	–	–	–	–	–
Cc1cc(C)c2c(N)c(C(=O)Nc3ncc(C)s3)sc2n1	–	–	–	–	–	·	·
O=C(O)c1ccc(NC(=O)c2ccc3c(c2)C(=O)N(CC2CCCO2)C3=O)cc1 (stereo not drawn)	·	–	–	–	–	·	·
CC(=O)Nc1c(C)nn(-c2ccc([N+](=O)[O-])cc2)c1C	–	–	54.0	–	–	–	–
COc1cc(OC)c(NC(=O)CC(C)=O)cc1Cl	·	–	–	–	–	–	–
COc1ccc(S(=O)(=O)NCC2CCCN(Cc3cccc(C(C)=O)c3)C2)cc1 (stereo not drawn)	–	–	61.8	–	–	–	–
COc1cc2c(cc1NC(=O)CSc1cccc[n+]1[O-])oc1ccccc12	–	–	56.2	–	–	–	–

Compound activity from PubChem BioAssay.
